Results taken from ChEMBL document CHEMBL1134085, “Discovery of potent and selective phenylalanine derived CCR3 antagonists. Part 1” (Bioorg Med Chem Lett, 2001).
Where “and” joins values, the source holds several entries; their conditions need not be identical. Equal values may be shown once. Where a SMILES comes first, the peptide text is derived from it. The star is where a group is joined. Cbz = O=C(OCc1ccccc1)*

Experiments:
[1] = target: T1, C-C chemokine receptor type 3 (Homo sapiens, UniProt P51677); assay: Inhibitory activity against human eosinophil C-C chemokine receptor type 3 using [125I]- human eotaxin as the radioligand
T1 sequence (P51677 whole entry): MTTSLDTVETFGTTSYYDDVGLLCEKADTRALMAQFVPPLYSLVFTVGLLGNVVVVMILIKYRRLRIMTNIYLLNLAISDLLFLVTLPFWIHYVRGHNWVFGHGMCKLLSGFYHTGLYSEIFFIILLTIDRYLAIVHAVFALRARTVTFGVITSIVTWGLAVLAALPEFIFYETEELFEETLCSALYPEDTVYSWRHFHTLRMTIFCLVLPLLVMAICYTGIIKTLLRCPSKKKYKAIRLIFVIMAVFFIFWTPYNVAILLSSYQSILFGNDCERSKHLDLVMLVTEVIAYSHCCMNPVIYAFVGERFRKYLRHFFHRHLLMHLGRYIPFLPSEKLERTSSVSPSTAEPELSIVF
Outline: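 Competition binding on CCR3 from purified human eosinophils as receptor source, with [125I]human eotaxin as radioligand; IC50 taken as displacement of radioligand binding.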

[2] = target: T1, C-C chemokine receptor type 3; assay: […] against C-C chemokine receptor type 3 by displacing Eotaxin radioligand, using [Ca2+] mobilization assay; assay type: functional
Outline: (§1)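 Functional antagonism was tested in RBL-2H3 cells expressing CCR3. Cells were challenged with eotaxin or eotaxin-2, and the resulting rise in intracellular Ca2+ was measured. Inhibition of this calcium mobilization is reported as an IC50 in nM.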

[3] = target: T1, C-C chemokine receptor type 3; assay: […] activity against C-C chemokine receptor type 3 by displacing Eotaxin-2 radioligand, using [Ca2+] mobilization assay; assay type: functional; outline: as §1
[4] = target: T1, C-C chemokine receptor type 3; assay: […] activity against C-C chemokine receptor type 3 by displacing [125I]-MCP-4 radioligand, using CCR3 binding assay

Compound	IC50 [1]	other results
CCOC(=O)[C@H](Cc1ccc(O)cc1)NC(=O)c1cccc2ccccc12	0.08 µM	–
CCOC(=O)[C@H](Cc1ccc([N+](=O)[O-])cc1)NC(=O)c1ccccc1	0.049 µM	–
CC(C)OC(=O)[C@H](Cc1ccc([N+](=O)[O-])cc1)NC(=O)c1cccc2ccccc12	0.021 µM	–
O=C(N[C@@H](Cc1ccc([N+](=O)[O-])cc1)C(=O)NCc1ccccc1)c1cccc2ccccc12	4 µM	–
CCOC(=O)[C@@H](Cc1ccc(O)cc1)NC(=O)c1ccccc1	> 50 µM	–
CCOC(=O)[C@H](Cc1ccc(O)cc1)NC(=O)[C@H](CCC(N)=O)NC(=O)OCc1ccccc1 (Cbz-Gln-Tyr-OEt)	> 25 µM	–
CCOC(=O)[C@H](Cc1ccc(O)cc1)NS(=O)(=O)c1ccc(C)cc1	16 µM	–
CCOC(=O)[C@H](Cc1ccc([N+](=O)[O-])cc1)NC(=O)c1cccc2ccccc12	0.008 µM	–
CCOC(=O)[C@H](Cc1ccccc1)NC(=O)c1ccccc1	0.19 µM	–
CC(C)(C)OC(=O)[C@H](Cc1ccc([N+](=O)[O-])cc1)NC(=O)c1cccc2ccccc12	0.057 µM	–
CCOC(=O)[C@H](Cc1ccc(O)cc1)NC(=O)c1ccccc1	0.383 µM	–
CCOC(=O)[C@H](Cc1ccc(O)cc1)NC(=O)[C@H](Cc1ccccc1)NC(=O)OCc1ccccc1 (Cbz-Phe-Tyr-OEt)	6.25 µM	–
CCOC(=O)[C@H](Cc1cc(I)c(O)c(I)c1)NC(=O)c1ccccc1	0.535 µM	–
CCOC(=O)[C@H](CCc1ccccc1)NC(=O)c1ccccc1	5.95 µM	–
CCOC(=O)[C@H](Cc1ccc(O)cc1)NC(=O)[C@H](CC(N)=O)NC(=O)OCc1ccccc1 (Cbz-Asn-Tyr-OEt)	> 25 µM	–
CCOC(=O)[C@H](Cc1ccc(O)cc1)NC(=O)Nc1ccccc1	> 33 µM	–
O=C(N[C@@H](Cc1ccc([N+](=O)[O-])cc1)C(=O)OCc1ccccc1)c1cccc2ccccc12	0.018 µM	–
CCOC(=O)[C@H](Cc1ccc(O)cc1)NC(=O)c1ccccn1	1.7 µM	–

The next lines start with results.

IC50 [1]	Compound	other results
0.325 µM	CCOC(=O)[C@H](Cc1c[nH]c2ccccc12)NC(=O)c1ccccc1	–
9 µM	CCOC(=O)[C@H](C)NC(=O)c1ccccc1	–
> 20 µM	CCOC(=O)[C@@H](NC(=O)c1ccccc1)c1ccccc1	–
> 33 µM	CCCC(=O)[C@H](Cc1ccc([N+](=O)[O-])cc1)NC(=O)c1cccc2ccccc12	–
0.003 µM	CCOC(=O)[C@H](Cc1ccc([N+](=O)[O-])cc1)NC(=O)c1ccc(C)cc1C	–
2.6 µM	CCOC(=O)[C@H](Cc1ccc(O)cc1)NC(=O)Cc1ccccc1	–
0.005 µM	COC(=O)[C@H](Cc1ccc([N+](=O)[O-])cc1)NC(=O)c1cccc2ccccc12	IC50 [2]: 0.038 µM; IC50 [3]: 0.035 µM and 0.02 µM; IC50 [4]: 0.007 µM
> 25 µM	CCOC(=O)[C@H](Cc1ccc(O)cc1)NC(=O)[C@H](CO)NC(=O)OCc1ccccc1 (Cbz-Ser-Tyr-OEt)	–
> 33 µM	CN(C)C(=O)[C@H](Cc1ccc([N+](=O)[O-])cc1)NC(=O)c1cccc2ccccc12	–
